Compound activity from PubChem.
Shown are actives, neighbours in structure and some others; about 1.6% of the full set was active somewhere.
Beta2AR agonist – beta2AR agonists driving receptor internalization, primary screen, cell-based, FAP fluorogen, flow cytometry. Beta-2 adrenergic receptor (Homo sapiens), P07550. Am2.2-beta2AR cells. response, % (test concentration not listed). 340,000 compounds, 0.43% hits. AID 504454, 2011;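 active means response above a set limit, near 3 SD of response in nonfluorescent compounds, cut at about 42% in these data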
Dynein transport – inhibitors of GR-EGFP nuclear translocation, primary screen, dynein cargo transport inhibitor project, imaging, high-content, 3617.4 mouse cells; test concentration mostly 20 µM; stimulated with dexamethasone, 1 µM; stronger effect = lower value; z-score, hits read low; 220,000 compounds, 0.47% hits;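 active means plate z-score of nuclear minus cytoplasmic receptor signal below a set negative limit, without overly bright fluorescence or cell loss, cut at about -3.5 in these data, passing the limit was not always enough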;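 further: z-score of nuclear minus cytoplasmic ring GR-EGFP intensity difference per well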
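Buffer or medium – tet-free medium with charcoal-stripped serum · Signal – automated 10x imaging of fixed Hoechst-stained cells · Also added – dexamethasone agonist, 1.0 µM final, for 30 min · Incubation – induction 48 h, compound 1 h, agonist 30 min · Read-out – GR-EGFP nuclear translocation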
ABHD5 PLIN5 PPI – ABHD5-PLIN5 interaction inhibitors, primary screen, cell lysate, split luciferase complementation, luminescence. Split G. princeps luciferase complementation, 4 h. 360,000 compounds, 0.78% hits. inhibition, % at 4 µM;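 active means inhibition above the mean inhibition across every tested compound plus 3 SD, cut at about 22% in these data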;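 further: 0% = DMSO only wells and the 100% control is not disclosed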
NOD2 RIPK2 PPI – NOD2-RIPK2 binding disruptors in cells, primary screen, fluorescence, CHO cells, BLA complementation. CCF4 ratio. inhibition, % at 4.98 µM. 360,000 compounds, 0.38% hits. AID 624267, 2012; in the data active means inhibition above about 21%;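 further: 0% = vehicle only and 100% = reference blocker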
TLR4-MyD88 BLA – inhibitors of TLR4-MyD88 association in cells, primary screen, cell-based, HeLa CL3-4, BLA complementation, FRET ratio | Toll-like receptor 4 (Homo sapiens) + Myeloid differentiation primary response protein … | HeLa CL3-4 TLR4/MyD88 BLA complementation | inhibition, % at 8.4 µM | 200,000 compounds, 0.18% hits | AID 861, 2007; in the data active means inhibition above about 25%;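 further: 0% = vehicle and 100% = reference inhibitor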
Target sequence (O00206 whole entry, looked up): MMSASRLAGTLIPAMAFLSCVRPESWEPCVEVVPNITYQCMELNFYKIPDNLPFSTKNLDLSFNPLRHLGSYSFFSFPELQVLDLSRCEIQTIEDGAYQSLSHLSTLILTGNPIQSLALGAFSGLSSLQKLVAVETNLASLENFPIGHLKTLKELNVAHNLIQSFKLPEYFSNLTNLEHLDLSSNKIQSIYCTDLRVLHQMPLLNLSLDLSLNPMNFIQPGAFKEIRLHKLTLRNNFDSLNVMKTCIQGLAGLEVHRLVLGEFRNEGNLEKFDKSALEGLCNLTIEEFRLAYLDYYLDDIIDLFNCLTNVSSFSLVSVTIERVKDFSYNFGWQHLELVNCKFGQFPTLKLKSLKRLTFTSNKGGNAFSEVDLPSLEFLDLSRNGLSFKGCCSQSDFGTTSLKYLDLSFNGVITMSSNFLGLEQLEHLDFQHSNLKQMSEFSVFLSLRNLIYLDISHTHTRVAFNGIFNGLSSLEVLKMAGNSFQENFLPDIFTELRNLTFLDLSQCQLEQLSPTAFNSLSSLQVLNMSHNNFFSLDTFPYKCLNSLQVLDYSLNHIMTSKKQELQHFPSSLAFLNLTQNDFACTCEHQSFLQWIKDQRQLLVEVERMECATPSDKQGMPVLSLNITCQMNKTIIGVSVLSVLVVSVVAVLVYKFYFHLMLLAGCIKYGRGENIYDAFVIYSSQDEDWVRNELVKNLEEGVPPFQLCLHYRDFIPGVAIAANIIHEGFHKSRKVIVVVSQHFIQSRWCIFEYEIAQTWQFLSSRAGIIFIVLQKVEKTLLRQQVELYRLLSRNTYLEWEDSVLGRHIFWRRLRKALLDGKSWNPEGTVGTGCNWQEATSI
Target sequence (Q99836 whole entry, looked up): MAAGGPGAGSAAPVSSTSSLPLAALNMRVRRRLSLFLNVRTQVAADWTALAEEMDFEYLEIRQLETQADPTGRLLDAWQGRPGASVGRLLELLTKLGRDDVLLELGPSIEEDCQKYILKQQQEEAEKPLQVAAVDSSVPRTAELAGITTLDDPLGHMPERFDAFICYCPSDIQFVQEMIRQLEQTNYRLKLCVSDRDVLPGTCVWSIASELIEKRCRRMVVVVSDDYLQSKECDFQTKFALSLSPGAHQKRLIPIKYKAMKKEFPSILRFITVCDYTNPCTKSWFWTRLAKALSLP
TLR9-MyD88 inh – inhibitors of TLR9-MyD88 association in cells, primary screen, cell-based, CHO, BLA complementation, fluorescence | inhibition, % at 4.98 µM | 340,000 compounds, 0.21% hits | Toll-like receptor 9 (Homo sapiens) + Myeloid differentiation primary response protein … | CCF4 FRET ratio;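 active means inhibition above the mean over all tested compounds plus 3 SD, cut at about 21% in these data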;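 further: 0% = DMSO only wells and 100% = clavulanate BLA inhibitor control wells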
ABHD5-PLIN5 conf – ABHD5-PLIN5 interaction inhibitors, confirmation, biochemical, luminescence; shares compounds with ABHD5 PLIN5 PPI; AID 651612, 2012; inhibition, % at 4 µM; 2,200 compounds, 67% hits; in the data active means inhibition above about 23%;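 further: 0% = DMSO vehicle wells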
HNF4 counter – HNF4 dimerization inhibitors, counter-screen for ABHD5-PLIN5 interaction inhibitor project, biochemical, split-luciferase complementation, luminescence | shares compounds with ABHD5 PLIN5 PPI | 2,200 compounds, 77% hits | inhibition, % at 4 µM;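 active means mean inhibition across replicate wells exceeding the computed hit threshold, cut at about 13% in these data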;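 further: light from luciferase halves that rejoin when HNF4 fusion proteins dimerize; 0% = DMSO only wells and the 100% control is not given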
An asterisk follows results filed as active; / = not tested or not shown.

SMILES	Beta2AR agonist	Dynein transport	ABHD5 PLIN5 PPI	NOD2 RIPK2 PPI	TLR4-MyD88 BLA	TLR9-MyD88 inh	ABHD5-PLIN5 conf	HNF4 counter
COC(=O)CSc1[nH]c2ccc(F)cc2c1[N+](=O)[O-]	7.8	-1.01	24.6*	2.5	/	1.5	43.6*	82.7*
CCOc1cccc2sc(N(CCCN(C)C)C(=O)c3ccc(S(=O)(=O)N(C)c4ccccc4)cc3)nc12	18.9	0.0738	27.1*	7.1	-5.5	5.3	19.0	12.3
Cc1ccc2nc(N(CCCN(C)C)C(=O)COc3ccc(Cl)cc3)sc2c1	31.3	-0.347	25.5*	15.2	0.5	4.9	16.4	0.1
CCCN(CC1CC1)C(=S)NC(=O)c1cc(Br)ccc1Cl	14.3	/	24.3*	-4.4	/	0.8	2.2	-7.4
CSc1ccc(Cl)c(C(=O)OCC(=O)NCc2ccco2)c1	-3.3	-0.453	34.2*	-10.6	3.4	-2.2	17.3	17.8*
COc1ccc(-c2noc(CCC(=O)N3CCN(c4ccc(Cl)cc4)CC3)n2)cc1	2.4	/	-6.0	-10.2	/	-5.5	/	/
CC1(C(=O)NCc2ccccc2Br)CCN1C(=O)Cc1ccc(-c2ccccc2)cc1 (configuration not stated)	/	/	-1.7	-10.4	/	/	/	/
Cc1ccccc1OCC(=O)NC(=S)Nc1ccc(S(=O)(=O)NC2CCCCC2)cc1	-3.6	-0.605	-2.8	-6.0	-9.6	0.6	/	/
Cc1cc2c(cc(C(=O)OCC(=O)NCc3ccco3)n2C)s1	-9.0	0.504	4.6	12.0	2.6	14.9	/	/
CSc1nnc(NC(=O)c2nc(S(=O)(=O)Cc3ccccc3F)ncc2Cl)s1	19.1	/	25.3*	7.2	/	5.4	85.8*	55.4*
OC[C@@H]1CN(Cc2ccc(-c3ccccc3)cc2)C[C@H](n2cnc3c(NC4CCC4)ncnc32)O1	/	/	1.0	2.9	/	/	/	/
COc1ccc(-c2cc(C(=O)NCc3ccco3)c3ccccc3n2)cc1	-2.1	/	11.1	6.4	/	2.9	/	/
O=C(Nc1nc2cc3c(cc2s1)OCO3)c1cccc(N2C(=O)CCC2=O)c1	-3.5	-0.438	-1.2	-4.4	/	-1.4	/	/
CCC(c1nnnn1-c1ccc2c(c1)OCCO2)N1CCN(c2ccc(F)cc2)CC1 (configuration not stated)	/	/	-1.7	4.3	/	/	/	/
CN(C)c1ccc(N=Nc2ccc(C(=O)O)cc2)cc1	1.4	/	-7.2	8.4	/	-8.0	/	/
COc1ccc(-c2nc3cnccn3c2Nc2ccc(C)cc2)cc1	0.8	-1.6	3.9	7.6	-4.4	15.7	/	/
Cc1nc2scc(-c3ccco3)c2c(=O)n1/N=C/N(C)C	0.8	-1.44	42.6*	-4.2	9.6	1.3	18.6	28.9*
Cc1ccc2nc(N(CCCN(C)C)C(=O)c3cc(-c4cccs4)nc4ccccc34)sc2c1	18.3	/	25.1*	-0.1	/	-22.8	14.4	0.8
COc1cc(NC(=O)[C@H]2O[C@@H](n3cnc4c(N)ncnc43)[C@H](O)[C@@H]2O)cc(OC)c1OC	/	/	5.5	-7.4	/	/	/	/
Cc1ccc(/C=C2\C(=O)Nc3ccccc32)o1	2.0	0.289	24.4*	-6.0	-1.7	-4.6	8.4	39.7*
CC(=O)C1=C(C)NC(C)=C(C(C)=O)C1c1ccc(-c2ccccc2Cl)o1	-3.1	-0.0578	51.8*	-8.9	2.8	5.8	14.0	38.4*
COc1cc(NC(=O)c2cccc3c2C(=O)N(C2CCCCC2)C3)cc(OC)c1OC	13.7	/	11.2	-17.4	/	-4.7	/	/
CCN(CC)C(=O)CSc1nc2ccccc2c(=O)n1OC(C)C	-0.6	-0.469	24.1*	-14.5	-4.1	-2.7	0.6	-1.5
CC(=O)OC[C@@H]1CN(Cc2ccccc2)C[C@H](n2cnc3c(NC4CCCC4)ncnc32)O1	/	/	1.8	-11.6	/	/	/	/
Cc1nn(C(=O)c2cccc([N+](=O)[O-])c2)c(C)c1Cl	-8.5	/	-5.7	-10.6	/	2.7	/	/
SMILES	Beta2AR agonist	Dynein transport	ABHD5 PLIN5 PPI	NOD2 RIPK2 PPI	TLR4-MyD88 BLA	TLR9-MyD88 inh	ABHD5-PLIN5 conf	HNF4 counter
COCCNC(=O)/C(C#N)=C/c1cccc(/C=C(\C#N)C(=O)NCCOC)c1	1.9	-0.835	48.0*	14.1	-21.6	-6.2	97.6*	70.6*
CCOC(=O)C1CCN(C(=O)CCc2nnc3ccc(NCc4ccco4)nn23)CC1	2.7	/	51.1*	-6.7	/	-8.4	13.2	12.0
c1coc(-c2nc3ccccc3nc2-c2ccco2)c1	0.8	-1.17	34.0*	5.4	-6.1	-3.0	93.3*	85.6*
CC(=O)Nc1cccc(/C(C)=N/NS(=O)(=O)c2ccc(C)cc2)c1	-0.8	-0.523	-1.9	-2.2	-7.2	-1.6	/	/
COc1ccc(CC(NC(C)=O)C(=O)NC2CCN(S(=O)(=O)c3ccc(NC(C)=O)cc3)CC2)cc1 (configuration not stated)	6.4	/	10.1	-10.7	/	-6.5	/	/
CCC(=O)N(CCC(c1ccc(C)cc1)c1ccco1)Cc1ccco1 (configuration not stated)	12.8	-2.37	25.5*	-6.3	/	2.5	16.8	12.3
Nc1nc(Nc2ccccc2)nc(NCc2ccco2)c1[N+](=O)[O-]	9.8	-0.359	3.9	-1.6	-0.1	-7.5	/	/
CC1(S(=O)(=O)O)CC(=O)c2ccccc2C1=O (configuration not stated)	13.0	/	29.2*	-15.6	/	7.2	41.6*	56.1*
C[C@@H]1CN([C@H](C)CO)C(=O)CCCn2cc(nn2)CO[C@H]1CN(C)S(=O)(=O)c1ccc(Oc2ccccc2)cc1	/	/	-2.7	-1.1	/	2.7	/	/
COc1ccc(OC(=O)c2cccc([N+](=O)[O-])c2)c(C(=O)/C=C/c2cccs2)c1	19.7	-0.697	41.7*	-0.8	-7.4	-9.2	56.7*	52.6*
C=CC[C@]12CC=CC(=O)[C@@]1(O)O[C@H](c1ccc(OC)c(OC)c1)[C@H]2C	7.4	/	27.0*	-15.8	/	-5.2	50.0*	35.9*
Cc1cc(N(CCO)CCO)ccc1N=Nc1cc(F)ccc1F	-2.1	-1.22	30.5*	-7.3	8.3	7.8	22.0*	16.7*
COc1ccccc1N=CC=C1OC(C)(C)C(C)(C)O1	0.3	0.683	37.4*	3.4	1.8	7.0	-4.7	10.5
